The results in this text go back to ChEMBL document CHEMBL4334552, “Discovery of BMS-986260, a Potent, Selective, and Orally Bioavailable TGFβR1 Inhibitor as an Immuno-oncology Agent” (ACS Med Chem Lett, 2020).

In one data set the target is TGF-beta receptor type-2 (Homo sapiens, UniProt P37173). Put plainly: Inhibition of wild type His-tagged TGFBR2 kinase domain (unknown origin) incubated for 1 hr by HTRF analysis.
Data set [1] can be described thus: Half life in Balb/C mouse at 5 mg/kg, iv. The format is ADME, organism-based. Conditions: in vivo. Put shortly: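 Male Balb/C mice (n = 3) dosed iv at 5 mg/kg in the same PK study as a 10 mg/kg oral arm. Vehicle was 70% 25 mM acetate buffer pH 4.0, 5% ethanol, 25% PEG 400. Half-life was taken from the iv arm.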
The next data set concerns the target Phosphodiesterase 4 (Homo sapiens, UniProt P27815+Q08499+Q07343+Q08493). Description: Inhibition of PDE4 (unknown origin) by HTRF assay. The format is protein assay.
The target in the next data set is Cytochrome P450 3A4 (Homo sapiens, UniProt P08684). Put plainly: Inhibition of recombinant CYP3A4 (unknown origin). The format is ADME.
Sequence of Cytochrome P450 3A4 (P08684 whole entry): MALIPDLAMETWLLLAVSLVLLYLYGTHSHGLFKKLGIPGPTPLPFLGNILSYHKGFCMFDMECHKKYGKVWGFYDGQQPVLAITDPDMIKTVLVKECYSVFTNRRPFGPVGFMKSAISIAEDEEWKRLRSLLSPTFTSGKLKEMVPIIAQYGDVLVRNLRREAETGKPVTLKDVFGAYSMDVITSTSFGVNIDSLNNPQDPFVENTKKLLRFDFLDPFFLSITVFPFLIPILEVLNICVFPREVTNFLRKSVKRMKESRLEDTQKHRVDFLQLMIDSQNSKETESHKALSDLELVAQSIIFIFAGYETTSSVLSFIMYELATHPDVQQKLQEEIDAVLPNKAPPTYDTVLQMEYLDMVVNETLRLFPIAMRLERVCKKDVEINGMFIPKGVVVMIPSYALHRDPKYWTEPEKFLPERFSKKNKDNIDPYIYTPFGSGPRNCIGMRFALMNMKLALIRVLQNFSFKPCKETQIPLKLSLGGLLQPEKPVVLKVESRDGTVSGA
The next data set deals with Salmonella typhimurium. Put plainly: Genotoxicity against Salmonella typhimurium by Ames test. The class given is toxicity, organism-based. The conditions noted are these: salmonella enterica subsp. enterica serovar typhimurium. In general terms: The Ames test detects mutagens through reverse mutation in bacteria.
A short description of data set [2]: Half life in human liver microsomes in presence of NADPH. The format is ADME, Microsome. Background: Liver microsomes are a subcellular fraction often used to study metabolism.
Data set [3] is described as follows: Total AUC in Balb/C mouse at 10 mg/kg, po. The format is ADME, organism-based. Also on record: dose 10 mg/kg, route oral, time AUCmax. Conditions: in vivo. The method in brief:
(§1)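 Male Balb/C mice (n = 3) dosed iv at 5 mg/kg and po at 10 mg/kg. Vehicle was 70% 25 mM acetate buffer pH 4.0, 5% ethanol and 25% PEG 400.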

The next data set deals with MC-38. Description: Induction of long-term antitumor memory response in compound-mediated tumor cured C57Bl/6 mouse allografted with mouse MC38 cells assessed as reduction in tumor growth following rechallenge with newly implanted mouse MC38 cells treated at 3.75 to 15 mg/kg, po qd for 28 days and cotreated with anti-PD1 at 10 mg/kg, ip every 4 days for 3 doses prior to MC38 cells rechallenge by digital caliper analysis. The class given is functional, organism-based. The method in brief: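 Mice cured by oral dosing plus anti-PD-1 (10 mg/kg IP, every 4 days, three doses) were re-implanted with MC38 or LL2 cells. Tumor growth was compared with naive mice.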

Data set [4] can be described thus: Metabolic stability of compound in human liver microsomes assessed as compound remaining. The format is ADME, Microsome.
Data set [5] can be described thus: Volume of distribution at steady state in Balb/C mouse at 5 mg/kg, iv. The format is ADME, organism-based. Conditions: in vivo, read-out: Vdss. The method in brief: as §1
In another data set the target is T1, Cytochrome P450 1A2 (Homo sapiens, UniProt P05177).
T1 sequence (P05177 whole entry): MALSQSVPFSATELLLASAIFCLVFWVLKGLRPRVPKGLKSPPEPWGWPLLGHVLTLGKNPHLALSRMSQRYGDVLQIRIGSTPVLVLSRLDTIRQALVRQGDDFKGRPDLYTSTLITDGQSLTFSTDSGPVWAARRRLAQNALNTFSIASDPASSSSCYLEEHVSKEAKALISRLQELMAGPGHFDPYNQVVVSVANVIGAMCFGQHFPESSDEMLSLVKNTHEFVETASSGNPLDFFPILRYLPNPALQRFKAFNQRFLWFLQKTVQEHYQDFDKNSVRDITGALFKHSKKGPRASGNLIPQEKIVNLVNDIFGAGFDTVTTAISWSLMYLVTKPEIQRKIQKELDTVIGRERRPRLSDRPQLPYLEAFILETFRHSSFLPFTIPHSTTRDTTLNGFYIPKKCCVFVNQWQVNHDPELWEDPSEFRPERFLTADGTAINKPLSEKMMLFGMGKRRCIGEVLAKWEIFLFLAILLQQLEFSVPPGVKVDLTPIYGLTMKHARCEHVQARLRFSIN
Description: Induction of recombinant CYP1A2 (unknown origin) up to 24 microM. The class given is ADME. The conditions noted are these: recombinant enzyme.

The target in data set [6] is T2, TGF-beta receptor type-1 (Mus musculus, UniProt Q64729).
T2 sequence (Q64729 whole entry): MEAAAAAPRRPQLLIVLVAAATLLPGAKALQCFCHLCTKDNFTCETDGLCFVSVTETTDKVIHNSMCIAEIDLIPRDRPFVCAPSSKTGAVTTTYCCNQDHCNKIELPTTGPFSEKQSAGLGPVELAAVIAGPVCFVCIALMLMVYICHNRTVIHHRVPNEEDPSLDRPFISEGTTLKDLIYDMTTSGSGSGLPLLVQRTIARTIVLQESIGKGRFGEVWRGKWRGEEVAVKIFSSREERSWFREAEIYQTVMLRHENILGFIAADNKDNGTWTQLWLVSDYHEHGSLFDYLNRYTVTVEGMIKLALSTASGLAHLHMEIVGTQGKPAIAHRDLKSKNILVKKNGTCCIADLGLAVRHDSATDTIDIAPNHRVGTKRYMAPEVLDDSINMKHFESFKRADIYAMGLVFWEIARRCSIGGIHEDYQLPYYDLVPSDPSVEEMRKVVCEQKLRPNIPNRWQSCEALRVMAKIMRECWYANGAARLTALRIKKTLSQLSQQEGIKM
Description: Inhibition of TGFbetaR1 in TGFbeta-stimulated mouse NIH3T3 cells assessed as reduction in SMAD3 phosphorylation. The class given is cell-based.

Data set [7] in a line: Metabolic stability of compound in mouse liver microsomes assessed as compound remaining. The class given is ADME, Microsome.
Data set [8] can be described thus: Cardiovascular toxicity in dog assessed as valvulo-pathy at 5 mg/kg, po for 10 days. The class given is organism-based, Canis lupus familiaris. The conditions noted are these: in vivo, 240 h. The method in brief:
(§2)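 Exploratory toxicology studies of 10 days with daily oral dosing in rats and dogs. Cardiovascular findings, including valvulopathy and aortic pathology, were assessed.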

A short description of data set [9]: Volume of distribution at steady state in Sprague Dawley rat at 5 mg/kg, iv. The class given is ADME, organism-based. Conditions: in vivo, read-out: Vdss. Put shortly:
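Male Sprague–Dawley rats (n = 3) received a PEG400 solution iv at 5 mg/kg and po at 10 mg/kg.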

The target of data set [10] is T3, Nuclear receptor subfamily 1 group I member 2 (Homo sapiens, UniProt O75469).
T3 sequence (O75469 whole entry): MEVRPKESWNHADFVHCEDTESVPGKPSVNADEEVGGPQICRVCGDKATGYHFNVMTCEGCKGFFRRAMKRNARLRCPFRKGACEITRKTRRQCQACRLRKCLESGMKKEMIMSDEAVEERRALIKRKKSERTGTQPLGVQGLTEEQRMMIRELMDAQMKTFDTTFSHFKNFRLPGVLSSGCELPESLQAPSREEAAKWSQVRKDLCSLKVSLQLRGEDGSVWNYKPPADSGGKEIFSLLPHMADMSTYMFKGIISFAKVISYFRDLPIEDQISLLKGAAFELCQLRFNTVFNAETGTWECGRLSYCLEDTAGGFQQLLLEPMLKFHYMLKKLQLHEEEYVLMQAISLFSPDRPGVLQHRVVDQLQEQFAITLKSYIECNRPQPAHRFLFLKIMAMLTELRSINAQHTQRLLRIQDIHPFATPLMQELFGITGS
Description: Activation of PXR (unknown origin).

Data set [11] has as its target TGF-beta receptor type-1 (Homo sapiens, UniProt P36897, T204D). Description: Inhibition of His-tagged TGFBR1 kinase domain T204D mutant (unknown origin) incubated for 1 hr by HTRF analysis. (TR-FRET usually uses a lanthanide donor and a delayed reading to cut background.)
Data set [12] can be described thus: Cardiovascular toxicity in rat assessed as valvulo-pathy at 1 mg/kg, po for 10 days. The format is organism-based. The conditions noted are these: in vivo, 240 h. The method in brief: as §2

The source made the active and inactive calls. No cut-off for these calls is given here.

Sequence of TGF-beta receptor type-1 (Homo sapiens, UniProt P36897, T204D) (P36897 34-503 T204D limits assumed): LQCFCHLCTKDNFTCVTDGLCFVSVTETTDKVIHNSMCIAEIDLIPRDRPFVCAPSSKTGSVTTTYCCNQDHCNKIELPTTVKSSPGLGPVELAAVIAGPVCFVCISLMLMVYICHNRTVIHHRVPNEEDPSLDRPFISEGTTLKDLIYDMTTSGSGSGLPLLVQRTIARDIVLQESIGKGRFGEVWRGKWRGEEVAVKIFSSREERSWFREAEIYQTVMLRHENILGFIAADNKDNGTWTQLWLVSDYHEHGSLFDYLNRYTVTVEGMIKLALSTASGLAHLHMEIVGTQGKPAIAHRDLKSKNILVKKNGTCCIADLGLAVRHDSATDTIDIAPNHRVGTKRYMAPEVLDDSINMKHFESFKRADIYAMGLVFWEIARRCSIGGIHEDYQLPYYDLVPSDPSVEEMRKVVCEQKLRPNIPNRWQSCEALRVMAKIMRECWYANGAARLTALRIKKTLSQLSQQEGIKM
Sequence of TGF-beta receptor type-2 (P37173 whole entry, the tested form may be a part): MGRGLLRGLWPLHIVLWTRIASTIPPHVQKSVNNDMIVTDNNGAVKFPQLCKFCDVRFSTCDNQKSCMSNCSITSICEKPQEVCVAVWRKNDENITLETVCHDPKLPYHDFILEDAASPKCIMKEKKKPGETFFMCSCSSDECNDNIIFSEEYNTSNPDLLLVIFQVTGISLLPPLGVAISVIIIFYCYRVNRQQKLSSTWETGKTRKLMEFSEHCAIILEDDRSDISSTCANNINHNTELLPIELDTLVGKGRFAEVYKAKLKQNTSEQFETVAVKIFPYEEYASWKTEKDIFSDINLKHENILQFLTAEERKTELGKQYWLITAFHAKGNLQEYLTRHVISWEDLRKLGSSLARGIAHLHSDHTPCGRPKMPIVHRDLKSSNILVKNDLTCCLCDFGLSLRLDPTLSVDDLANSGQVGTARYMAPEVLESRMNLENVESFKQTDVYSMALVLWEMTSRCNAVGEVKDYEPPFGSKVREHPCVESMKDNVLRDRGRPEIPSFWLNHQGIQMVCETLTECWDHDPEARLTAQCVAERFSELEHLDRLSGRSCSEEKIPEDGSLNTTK

For the compound `N#Cc1cnc2ccc(-c3c(-c4ccc(F)c(Cl)c4)ncn3CCO)nn12`, the IC50 – broadly, the concentration needed to halve the response being measured – at TGF-beta receptor type-2 is more than 15 µM; against Phosphodiesterase 4 it was 11 µM; on Cytochrome P450 3A4 it was more than 20 µM; at TGF-beta receptor type-1 [6], 0.05 µM; at TGF-beta receptor type-1 [11], 0.0016 µM. The half-life (in general, how long it takes for the measured level to halve) is 9.1 h in data set [1] and 0.383 h in data set [2]. In addition, the Activity result in the data set on Salmonella typhimurium is “Non-Toxic”; on Cytochrome P450 1A2, “Not Active”; in data set [8], “Toxic”; in [12], “Toxic”. For the same compound, the AUC (commonly the area under the concentration-time curve, a measure of exposure) in [3] worked out at 80.5 µM·h. The outcome in the data set on MC-38 was Active. Moreover, the values for the Stability in data set [4] and in [7] were 77% and 81%, respectively. The Vd in data set [5] was 4.5 L/kg; in [9], 2.4 L/kg. Further, the EC50 (as a rule, the concentration at which the effect is half-maximal) in data set [10] is more than 24 µM.
